Measurements from different studies.
Protocols differ between the studies behind these lines.
Target: Ephrin type-A receptor 5 (EPHA5, Homo sapiens, UniProt P54756)

COc1ncccc1-c1cnn2ccc(N3CCN(C(=O)OC(C)C)CC3)nc12  remaining binding (binding; competition with immobilised ligand; 1 µM): 100%
C#Cc1n[nH]c2c(-c3cn([C@@H](C)c4ccccn4)c(=O)[nH]c3=O)cc(F)cc12  inhibition (enzyme activity; inhibitor; 0.1 µM): 8.9%
O=c1[nH]c2ccccc2n1C1CCN(Cc2ccc(-c3[nH]c4cc5ncnc5cc4nc3-c3ccccc3)cc2)CC1  remaining signal (cell-free assay; 0.5 µM): 102%
Cc1nn(C)cc1-c1nc2c(N3CCN(Cc4ccc(Cl)cc4)CC3)c(Cl)cnc2[nH]1  remaining binding (binding; competition with immobilised ligand; 1 µM): 100%
Cn1cc(-c2cc(F)cc(N3CCn4c(cc5c4CCCC5)C3=O)c2CO)cc(Nc2ccc(N3CCN(C4COC4)CC3)cn2)c1=O  inhibition (enzyme activity; inhibitor; 0.1 µM): 11%
Cn1cncc1[C@@](O)(COc1ccc(C#N)cc1-c1ccc(OC(F)(F)F)cc1)c1ccc(C#N)cc1  remaining binding (cell-free assay; competition with immobilised ligand; 1 µM): 67%
COc1cc(Nc2ncc(F)c(Nc3ccc4c(n3)NC(=O)C(C)(C)O4)n2)cc(OC)c1OC  inhibition (binding; competition with immobilised ligand; 10 µM): 64%
Cn1cc(-c2cccc(N3CCc4c(sc5c4CC(C)(C)C5)C3=O)c2CO)cc(Nc2ccncn2)c1=O  inhibition (enzyme activity; inhibitor; 1 µM): 1%
C#Cc1n[nH]c2c(-c3cn([C@@H](C)c4ccccc4)c(=O)[nH]c3=O)cc(F)cc12  inhibition (enzyme activity; inhibitor; 0.1 µM): 5.4%
CC(C)(C)c1cc(C=C(C#N)C#N)cc(Br)c1O  remaining activity (enzyme activity; inhibitor; 0.5 µM): 106%
